Consider 4 compounds from ChEMBL document CHEMBL1125331, “6-Hydroxy-3-n-propyl-2,3,4,5-tetrahydro-1H-3-benzazepine and analogs: new centrally acting 5-HT1A receptor agonists” (J Med Chem, 1992).

In assay [1] the target is T1, 5-hydroxytryptamine receptor 1A (Rattus norvegicus, UniProt P19327).
T1 sequence (P19327 whole entry): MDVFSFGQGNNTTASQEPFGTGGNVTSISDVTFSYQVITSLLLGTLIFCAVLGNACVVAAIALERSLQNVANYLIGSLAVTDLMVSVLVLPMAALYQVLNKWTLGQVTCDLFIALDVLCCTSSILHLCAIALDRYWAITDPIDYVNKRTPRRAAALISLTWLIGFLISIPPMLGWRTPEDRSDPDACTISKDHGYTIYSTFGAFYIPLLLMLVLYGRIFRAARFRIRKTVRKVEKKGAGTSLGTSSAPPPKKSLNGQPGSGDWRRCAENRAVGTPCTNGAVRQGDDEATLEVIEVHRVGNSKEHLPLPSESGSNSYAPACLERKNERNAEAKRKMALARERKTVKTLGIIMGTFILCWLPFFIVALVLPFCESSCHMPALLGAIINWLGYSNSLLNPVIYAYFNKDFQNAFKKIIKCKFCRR
Kind of assay: Inhibitory activity against 5-hydroxytryptamine 1A receptor in rats, using [3H]8-OH-DPAT as radioligand. In a few lines:
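Rat whole-brain membranes (minus brainstem and cerebellum) in 50 mM Tris pH 8.0 with 120 mM NaCl, 4 mM CaCl2, 4 mM MgCl2 and 10 μM pargyline. Rapid filtration, then scintillation counting. Nonspecific binding defined with 10 μM 5-HT. IC50 by semi-log plot and linear regression.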

Assay [2] deals with D(2) dopamine receptor (Rattus norvegicus, UniProt P61169). Kind of assay: Inhibitory activity against Dopamine receptor D2 in rats using [3H]spiperone as radioligand. In a few lines:
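Rat striatal membranes in 50 mM potassium phosphate buffer pH 7.4 were incubated with 0.5 nM [3H]spiperone for 10 min at 37 °C. Specific binding was defined with 10 μM 6,7-ADTN.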

In assay [3] the test system is Rattus norvegicus. In words: Effect evaluated in vivo on 5-HTP accumulation in limbic system at a dose 50 umol/kg (s.c.). Type of assay: functional. In a few lines: (§1)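 Male Sprague-Dawley rats (200–300 g) were pretreated with reserpine 5 mg/kg sc 18 h before. Test compound was given sc at 5 mL/kg in neutral solution. 5-HT synthesis rate was indexed by […] 5-HTP accumulation after decarboxylase inhibition with NSD 1015, measured by HPLC-electrochemical detection. Dose-response used 4–6 dose levels, n = 4.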

In assay [4] the test system is Rattus norvegicus. Kind of assay: Effect evaluated in vivo on 5-HTP accumulation in corpus striatum at a dose 50 umol/kg (s.c.). In kind it is functional. In a few lines:
(§2)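 Male Sprague-Dawley rats (200–300 g) were pretreated with reserpine 5 mg/kg sc 18 h beforehand. Test drug was given at neutral pH, 5 mL/kg. Aromatic amino acid decarboxylase was blocked with NSD 1015. 5-HTP in the dissected brain region was assayed by HPLC with electrochemical detection.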

The test system of assay [5] is Rattus norvegicus. In words: Effect evaluated in vivo on 5-HTP accumulation in NE-rich hemispheres at a 50 dose uM/kg(sc). In kind it is functional. In a few lines:
as §2

Assay [6] concerns Rattus norvegicus. In words: The compound was tested in vivo for locomotor activity in rats at 50 umol/kg after subcutaneous administration. In kind it is functional. In a few lines: (§3)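 Male Sprague-Dawley rats received reserpine 5 mg/kg sc in the neck 18 h before testing. Test compound was given sc in the neck (n = 4). Rats were placed singly in photocell motility meters immediately after dosing, and counts were accumulated over 30 min (tests 9 a.m.–1 p.m.). Gross behaviour, including 5-HT syndrome, was observed throughout.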

In assay [7] the test system is Rattus norvegicus. Kind of assay: Effect evaluated in vivo on 5-HTP accumulation in limbic system at a dose 3.1 umol/kg (s.c.). In kind it is functional. In a few lines: as §1
Assay [8] relates to Rattus norvegicus. Kind of assay: Effect evaluated in vivo on 5-HTP accumulation in corpus striatum at a dose 3.1 umol/kg (s.c.). In kind it is functional. In a few lines:
as §2

Assay [9] relates to Rattus norvegicus. Kind of assay: Effect evaluated in vivo on 5-HTP accumulation in corpus striatum at ED50 umol/kg after subcutaneous administration. Conditions: sc. Type of assay: functional. In a few lines:
as §2

Assay [10] has as its system Rattus norvegicus. In words: Effect evaluated in vivo on 5-HTP accumulation in limbic system after subcutaneous administration. In kind it is functional. Conditions: sc. In a few lines:
as §2

Assay [11] deals with Rattus norvegicus. In words: Effect evaluated in vivo on 5-HTP accumulation in limbic system at a dose 12.5 umol/kg (s.c.). In kind it is functional. In a few lines: as §1
In assay [12] the test system is Rattus norvegicus. In words: Effect evaluated in vivo on 5-HTP accumulation in NE-rich hemispheres at ED50 umol/kg after subcutaneous administration. In kind it is functional. As to conditions: sc. In a few lines:
as §2

The subject of assay [13] is Rattus norvegicus. Kind of assay: Effect evaluated in vivo on 5-HTP accumulation in NE-rich hemispheres at a 12.5 dose uM/kg(sc). In kind it is functional. In a few lines:
as §2

Assay [14] concerns Rattus norvegicus. In words: Effect evaluated in vivo on 5-HTP accumulation in NE-rich hemispheres at a 3.1 dose uM/kg(sc). In kind it is functional. In a few lines: as §2
For assay [15], the system named is Rattus norvegicus. Kind of assay: Effect evaluated in vivo on 5-HTP accumulation in corpus striatum after subcutaneous administration. Type of assay: functional. In a few lines:
as §2

Assay [16] relates to Rattus norvegicus. Kind of assay: The compound was tested in vivo for locomotor activity in rats at 0.2 umol/kg after subcutaneous administration.
Assay [17] has as its system Rattus norvegicus. In words: Effect evaluated in vivo on 5-HTP accumulation in limbic system at a dose uM/kg(sc). In kind it is functional. In a few lines: as §1
In assay [18] the test system is Rattus norvegicus. In words: Effect evaluated in vivo on 5-HTP accumulation in corpus striatum at a dose uM/kg(sc). Type of assay: functional. In a few lines:
as §2

For assay [19], the system named is Rattus norvegicus. In words: Effect evaluated in vivo on 5-HTP accumulation in NE-rich hemispheres at a dose uM/kg(sc). Type of assay: functional. In a few lines:
as §2

Assay [20] deals with Rattus norvegicus. Kind of assay: Effect evaluated in vivo on 5-HTP accumulation in limbic system at a dose 25 umol/kg (s.c.). In kind it is functional. In a few lines:
as §1

The subject of assay [21] is Rattus norvegicus. In words: Effect evaluated in vivo on 5-HTP accumulation in limbic system at a dose 6.25 umol/kg (s.c.). Type of assay: functional. In a few lines: as §1
Assay [22] concerns Rattus norvegicus. Kind of assay: Effect evaluated in vivo on NE synthesis in NE-rich hemispheres at a 0.20 dose uM/kg(sc). Type of assay: functional. In a few lines:
(§4)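 Rats pretreated with reserpine 5 mg/kg sc 18 h before received test compound sc at 5 mL/kg in neutral solution. After decarboxylase inhibition with NSD 1015, dopa accumulation in hemispheres (mainly cortex) was measured by HPLC-electrochemical detection as an index of NE synthesis. Dose-response used 4–6 dose levels, n = 4.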

For assay [23], the system named is Rattus norvegicus. Kind of assay: Effect evaluated in vivo on NE synthesis in NE-rich hemispheres at a 0.39 dose uM/kg(sc). In kind it is functional. In a few lines:
as §4

Assay [24] has as its system Rattus norvegicus. In words: Effect evaluated in vivo on NE synthesis in NE-rich hemispheres at a 1.56 dose uM/kg(sc). Type of assay: functional. In a few lines:
as §4

The subject of assay [25] is Rattus norvegicus. In words: Effect evaluated in vivo on NE synthesis in NE-rich hemispheres at a 25 dose uM/kg(sc). In kind it is functional. In a few lines:
as §4

The test system of assay [26] is Rattus norvegicus. In words: Effect evaluated in vivo on NE synthesis in NE-rich hemispheres at a 6.25d ose uM/kg(sc). Type of assay: functional. In a few lines:
as §4

The test system of assay [27] is Rattus norvegicus. Kind of assay: Effect evaluated in vivo on 5-HTP accumulation in corpus striatum at a dose 25 umol/kg (s.c.). In kind it is functional. In a few lines:
as §2

The test system of assay [28] is Rattus norvegicus. Kind of assay: Effect evaluated in vivo on NE synthesis in NE-rich hemispheres after subcutaneous administration. In kind it is functional. Conditions: sc. In a few lines: as §4
Assay [29] relates to Rattus norvegicus. Kind of assay: Effect evaluated in vivo on 5-HTP accumulation in corpus striatum at a dose 6.25 umol/kg (s.c.). In kind it is functional. In a few lines: as §2
Assay [30] deals with Rattus norvegicus. In words: Effect evaluated in vivo on 5-HTP accumulation in limbic system at a dose 0.20 umol/kg (s.c.). Type of assay: functional. In a few lines: as §2
The test system of assay [31] is Rattus norvegicus. Kind of assay: Effect evaluated in vivo on 5-HTP accumulation in limbic system at a dose 0.39 umol/kg (s.c.). In kind it is functional. In a few lines:
as §2

In assay [32] the test system is Rattus norvegicus. In words: Effect evaluated in vivo on 5-HTP accumulation in limbic system at a dose 1.56 umol/kg (s.c.). In kind it is functional. In a few lines: as §1
The test system of assay [33] is Rattus norvegicus. In words: Effect evaluated in vivo on 5-HTP accumulation in corpus striatum at a dose 0.20 umol/kg (s.c.). Type of assay: functional. In a few lines:
as §2

Assay [34] concerns Rattus norvegicus. Kind of assay: The compound was tested in vivo for locomotor activity in rats at 25 umol/kg after subcutaneous administration. Type of assay: functional. In a few lines:
as §3

In assay [35] the test system is Rattus norvegicus. Kind of assay: Effect evaluated in vivo on 5-HTP accumulation in corpus striatum at a dose 0.39 umol/kg (s.c.). Type of assay: functional. In a few lines:
as §2

One may read the IC50 as the concentration that inhibits the measured activity by half. The low end stands for higher potency, the high end for lower potency. Usually ED50 stands for the dose at which the effect has come halfway, by size or by number of responders.

D(2) dopamine receptor, sequence (P61169 whole entry): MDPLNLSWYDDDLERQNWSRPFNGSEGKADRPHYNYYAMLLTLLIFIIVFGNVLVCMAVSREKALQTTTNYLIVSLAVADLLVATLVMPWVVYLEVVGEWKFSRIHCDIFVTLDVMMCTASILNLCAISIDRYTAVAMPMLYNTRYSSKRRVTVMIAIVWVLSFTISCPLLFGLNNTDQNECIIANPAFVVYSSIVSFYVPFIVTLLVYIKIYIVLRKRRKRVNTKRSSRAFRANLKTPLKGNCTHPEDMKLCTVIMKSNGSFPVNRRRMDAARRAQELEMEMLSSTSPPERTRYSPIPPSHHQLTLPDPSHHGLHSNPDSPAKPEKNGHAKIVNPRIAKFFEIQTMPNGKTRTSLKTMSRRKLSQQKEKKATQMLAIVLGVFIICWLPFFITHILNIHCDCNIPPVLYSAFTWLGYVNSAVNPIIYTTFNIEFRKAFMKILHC

As for `CCN1CCc2cccc(OC)c2CC1`, the IC50 in assay [1] was 210 nM; in [2], 2200 nM. Also, the figures for the Control in assay [3], in [4] and in assay [5] were 66%, 66% and 64%, respectively. Besides, the Locomotor activity in [6] was 62.
Regarding `CN1CCc2cccc(O)c2CC1`, the Control in assay [7] is 106%; in [3] it was 57%; in assay [8], 104%; in [4], 54%; in [11], 72%; in assay [13], 73%. Besides, the Control in assay [14] worked out at 96%; in assay [5], 58%; in assay [15], 70%. For the same compound, the ED50 in [9] was 11 µmol/kg; in assay [10], 10 µmol/kg; in assay [12], 12 µmol/kg. In [16], the Locomotor activity worked out at 6.
With `CCCCN1CCc2cccc(O)c2CC1`, the figures for the concentration for half-maximal inhibition (IC50) in assay [1] and in assay [2] were 420 nM and 12000 nM, respectively. The values for the Control in assay [17], in assay [18] and in assay [19] were 84%, 111% and 108%, respectively. The compound also showed a Locomotor activity in assay [6] of 19.
As to `CCCN1CCc2cccc(O)c2CC1`, the results for the IC50 in assay [1] and in assay [2] were 81 nM and > 100000 nM, respectively. Besides, the Control in assay [20] is reported as 76%; in [21] it was 51%; in assay [22], 115%; in assay [23], 129%; in [24], 73%; in assay [25], 72%. In addition, the Control in assay [26] is recorded as 53%; in [27] it was 75%; in [29], 67%; in assay [30], 117%; in assay [31] it was 129%; in [32], 70%. In addition, the Control in [33] is 125%; in assay [35], 135%. In addition, the ED50 in assay [10] was 1.3 µmol/kg; in [28], 1.4 µmol/kg; in [15] (sc), 2.2 µmol/kg. For the same compound, in [34], the Locomotor activity came out at 102.
